From ChEMBL document CHEMBL2440017, “Discovery of a potent, selective, and orally bioavailable histamine H3 receptor antagonist SAR110068 for the treatment of sleep-wake disorders” (Bioorg Med Chem Lett, 2013)
The source made the active and inactive calls. The calls are words filed in the database; no cut-off is given here.

How the values were obtained:
[1] = Distribution coefficient, log D of the compound at pH 7.4; assay type: physicochemical; settings: octanol/water
[2] = Elimination half life in Sprague-Dawley rat brain at 10 mg/kg, po; assay type: ADME, organism-based; design: dose 10 mg/kg, route oral; settings: read-out: beta t1/2 (converted)
In short: (§1)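 Oral gavage at 10 mg/kg to male OF1 mice (vehicle 5% DMSO/0.5% MC/0.2% Tween80, 1.0 mg/mL) or male Sprague-Dawley rats (vehicle 0.5% MC/0.2% Tween80, 1.0 mg/mL). Plasma and brain exposure and half-life determined.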

[3] = Drug degradation in water after 48 hrs at room temperature; assay type: physicochemical; settings: read-out: Drug degradation
In short: (§2)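 Compound kept 48 h at room temperature in water, aqueous solutions of pH 1.0–7.4, DMSO, or GI-tract simulation medium. Percent degradation measured.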

[4] = Inhibition of p-glycoprotein (unknown origin); settings: human
[5] = Metabolic stability in dog microsomes; assay type: ADME, Canis lupus familiaris, Microsome
In short: (§3)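 Percentage biotransformation measured in vitro in liver microsomes of each species.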

Mus musculus [6] = test: Toxicity in mouse assessed as tremors at 100 mg/kg, po; assay type: organism-based; design: dose 100 mg/kg, route oral; settings: in vivo
[7] = Elimination half life in OF1 mouse brain at 10 mg/kg, po; assay type: ADME, organism-based; design: dose 10 mg/kg, route oral; settings: read-out: beta t1/2 (converted); in short: as §1
[8] = Drug degradation in DMSO after 48 hrs at room temperature; assay type: physicochemical; settings: read-out: Drug degradation; in short: as §2
Hepatocyte = test: Clearance in human hepatocytes; assay type: ADME, cell-based
In short: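 Human hepatocytes in vitro, n = 4 preparations. Metabolic clearance expressed per 10^6 hepatocytes per hour. Also tested at a lower 0.5 concentration to check for concentration dependence.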

[9] = Plasma concentration in cynomolgus monkey at 10 mg/kg, iv after 5 mins; assay type: ADME, organism-based, Macaca fascicularis; design: dose 10 mg/kg, route intravenous
In short: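 Anaesthetized cynomolgus monkeys were dosed 10 mg/kg i.v. Plasma drug concentrations were measured at 5, 15 and 30 min post-dose, alongside arterial pressure, heart rate and ECG intervals.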

[10] = Volume of distribution in OF1 mouse plasma at 2 mg/kg, iv; assay type: ADME, organism-based; design: dose 2 mg/kg, route intravenous
In short: (§4)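 Male OF1 mice received 2 mg/kg i.v. (1.0 mg/mL in 50% 1-methyl-2-pyrrolidinone/saline) or 10 mg/kg p.o. (1.0 mg/mL in 5% DMSO/0.5% MC/0.2% Tween80). Plasma and brain AUC0-inf were measured, and the B/P ratio was calculated from i.v. AUC0-inf.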

Salmonella typhimurium = test: Genotoxicity in Salmonella typhimurium at 3 to 1000 ug/ml by Ames 2 test; assay type: toxicity, organism-based; settings: salmonella enterica subsp. enterica serovar typhimurium
In short: (§5)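 Ames II and micronucleus tests, Ames over 3–1000 µg/mL and MNT over 5–950 µg/mL. Each run with and without metabolic activation by human liver microsome preparations.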

[11] = Oral bioavailability in OF1 mouse plasma at 10 mg/kg; assay type: ADME, organism-based; in short: as §4
[12] = Ratio of AUC (0 to infinity) in OF1 mouse brain to AUC (0 to infinity) in OF1 mouse plasma at 2 mg/kg, iv; assay type: ADME, organism-based; design: dose 2 mg/kg, route intravenous; settings: read-out: Ratio AUC; in short: as §4
[13] = Ratio of AUC (0 to infinity) in Sprague-Dawley rat brain to AUC (0 to infinity) in Sprague-Dawley rat at 2 mg/kg, iv; assay type: ADME, organism-based; design: dose 2 mg/kg, route intravenous; settings: read-out: Ratio AUC
In short: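 Male Sprague–Dawley rats received 2 mg/kg i.v. (0.5 mg/mL in saline) or 10 mg/kg p.o. (1.0 mg/mL in 0.5% MC/0.2% Tween80). Plasma and brain AUC0-inf were measured, and the B/P ratio was calculated from i.v. AUC0-inf.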

Histamine H3 receptor [14] = target: T1, Histamine H3 receptor (Homo sapiens, UniProt Q9Y5N1); test: Displacement of [3H]N-alpha-methylhistamine from human histamine H3 receptor expressed in CHO cells; assay type: cell-based
[15] = target: Sigma non-opioid intracellular receptor 1 (Homo sapiens) (UniProt Q99720); test: Inhibition of sigma 1 receptor (unknown origin) at 10 uM
In short: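 CEREP selectivity panel: percent inhibition of control specific binding at 10 µM.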

[16] = Metabolic stability in rabbit microsomes; assay type: ADME, Oryctolagus cuniculus, Microsome; in short: as §3
Cytochrome P450 2C9 = Cytochrome P450 2C9 (Homo sapiens, UniProt P11712); test: Inhibition of CYP2C9 (unknown origin); assay type: ADME
[17] = Metabolic stability in guinea pig plasma; assay type: ADME, cell-free, Cavia porcellus
In short: (§6)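 Compound stability measured in plasma of each species in vitro.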

Plasma [18] = test: Clearance in OF1 mouse plasma at 2 mg/kg, iv; assay type: ADME, organism-based; design: dose 2 mg/kg, route intravenous; settings: in vivo
In short: (§7)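 Male OF1 mice or male Sprague-Dawley rats, single 2 mg/kg i.v. dose. Mouse vehicle 50% 1-methyl-2-pyrrolidinone in saline at 1.0 mg/mL; rat vehicle saline at 0.5 mg/mL. Plasma and brain levels followed over time; AUC0-inf, t1/2 and clearance derived from exposure. Brain/plasma ratio uses i.v. AUC0-inf.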

[19] = Genotoxicity in micronucleus (unknown origin) at 5 to 950 ug/ml; in short: as §5
[20] = Activation of p-glycoprotein (unknown origin); settings: human
[21] = Lipophilicity, log P of the compound; assay type: physicochemical; settings: octanol/water
In short: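 clogP calculated with ACD/Labs methods.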

[22] = Elimination half life in Sprague-Dawley rat brain at 2 mg/kg, iv; assay type: ADME, organism-based; design: dose 2 mg/kg, route intravenous; settings: read-out: beta t1/2 (converted); in short: as §7
Mus musculus [23] = test: Toxicity in mouse assessed as behavioral side effect at 10 to 30 mg/kg, po; assay type: organism-based; design: dose 10-30 mg/kg, route oral; settings: in vivo
In short: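 Acute oral behavioral safety evaluation in mice. Oral doses were 0, 10 and 30 mg/kg. Behavioral, neurologic and autonomic signs were scored.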

[24] = AUC (0 to infinity) in Sprague-Dawley rat plasma at 2 mg/kg, iv; assay type: ADME, organism-based; design: time infinity, dose 2 mg/kg, route intravenous; in short: as §7
Plasma [25] = test: Metabolic stability in sheep plasma; assay type: ADME, cell-free, Ovis aries; in short: as §6
[26] = Metabolic stability in monkey microsomes; assay type: ADME, Macaca mulatta, Microsome; settings: rhesus monkey; in short: as §3
[27] = Solubility of the compound in gastrointestinal tract simulation medium; assay type: physicochemical
[28] = Elimination half life in OF1 mouse plasma at 2 mg/kg, iv; assay type: ADME, organism-based; design: dose 2 mg/kg, route intravenous; settings: read-out: beta t1/2 (converted); in short: as §7
[29] = AUC (0 to infinity) in OF1 mouse plasma at 2 mg/kg, iv; assay type: ADME, organism-based; design: dose 2 mg/kg, route intravenous, time infinity; in short: as §7
[30] = Drug degradation in aqueous solution at pH 1.0 to 7.4 after 48 hrs at room temperature; assay type: physicochemical; settings: read-out: Drug degradation; in short: as §2
Rattus norvegicus = test: Awakening activity in rat assessed as increased wakefulness at 3 to 10 mg/kg, po after 4 hrs; assay type: functional, organism-based
In short: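 Rats given compound orally at 3 or 10 mg/kg, or reference drugs i.p. or p.o. at 10 mg/kg. EEG recorded during the light phase and scored as wakefulness, slow wave sleep and REM sleep. Time-course analysis of the effects.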

CYP3A4 = CYP3A4 (Homo sapiens, UniProt P08684); test: Inhibition of CYP3A4 (unknown origin) at 0.5 uM; assay type: ADME
[31] = AUC (0 to infinity) in Sprague-Dawley rat brain at 2 mg/kg, iv; assay type: ADME, organism-based; design: dose 2 mg/kg, route intravenous, time infinity; in short: as §7
[32] = Metabolic stability in guinea pig microsomes; assay type: ADME, Cavia porcellus, Microsome; in short: as §3
Mus musculus [33] = test: Autonomic toxicity in mouse at 10 to 30 mg/kg, po; assay type: organism-based; design: dose 10-30 mg/kg, route oral; settings: in vivo
In short: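 Acute oral behavioural safety evaluation in grouped mice at 0, 10 and 30 mg/kg p.o. Animals scored for behavioural, neurologic and autonomic signs.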

[34] = Induction of CYP450 in human hepatocytes at 1 to 60 uM; assay type: ADME, cell-based, Hepatocyte
In short: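 Human hepatocytes (n = 4) exposed at 1–60 concentration and examined for induction of CYP isoforms.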

[35] = AUC in OF1 mouse brain at 10 mg/kg, po; assay type: ADME, organism-based; design: dose 10 mg/kg, route oral; in short: as §1
Histamine H3 receptor [36] = target: T1, Histamine H3 receptor; test: Antagonist activity at human histamine H3 receptor expressed in CHO cells co-expressing CRE-Luc; assay type: functional, cell-based

T1 sequence (Q9Y5N1 whole entry): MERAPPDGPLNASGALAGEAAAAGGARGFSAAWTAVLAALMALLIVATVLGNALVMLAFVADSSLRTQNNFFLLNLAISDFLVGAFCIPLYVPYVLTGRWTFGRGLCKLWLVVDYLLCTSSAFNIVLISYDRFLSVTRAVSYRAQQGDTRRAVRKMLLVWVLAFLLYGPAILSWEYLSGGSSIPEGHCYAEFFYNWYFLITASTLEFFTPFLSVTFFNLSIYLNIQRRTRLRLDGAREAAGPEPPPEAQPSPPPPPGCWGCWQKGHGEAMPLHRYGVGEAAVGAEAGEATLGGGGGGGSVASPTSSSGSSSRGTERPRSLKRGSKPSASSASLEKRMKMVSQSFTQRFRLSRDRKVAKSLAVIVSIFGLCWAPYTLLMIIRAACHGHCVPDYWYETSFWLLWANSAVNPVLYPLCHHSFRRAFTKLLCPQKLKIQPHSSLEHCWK
Sigma non-opioid intracellular receptor 1 (Homo sapiens), sequence (Q99720 whole entry): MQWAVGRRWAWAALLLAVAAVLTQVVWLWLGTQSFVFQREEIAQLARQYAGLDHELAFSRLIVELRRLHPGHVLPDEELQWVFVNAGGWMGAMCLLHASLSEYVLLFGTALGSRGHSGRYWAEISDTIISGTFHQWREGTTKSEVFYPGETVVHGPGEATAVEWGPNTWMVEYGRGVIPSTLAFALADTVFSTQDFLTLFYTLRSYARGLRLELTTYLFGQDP
CYP3A4, sequence (P08684 whole entry): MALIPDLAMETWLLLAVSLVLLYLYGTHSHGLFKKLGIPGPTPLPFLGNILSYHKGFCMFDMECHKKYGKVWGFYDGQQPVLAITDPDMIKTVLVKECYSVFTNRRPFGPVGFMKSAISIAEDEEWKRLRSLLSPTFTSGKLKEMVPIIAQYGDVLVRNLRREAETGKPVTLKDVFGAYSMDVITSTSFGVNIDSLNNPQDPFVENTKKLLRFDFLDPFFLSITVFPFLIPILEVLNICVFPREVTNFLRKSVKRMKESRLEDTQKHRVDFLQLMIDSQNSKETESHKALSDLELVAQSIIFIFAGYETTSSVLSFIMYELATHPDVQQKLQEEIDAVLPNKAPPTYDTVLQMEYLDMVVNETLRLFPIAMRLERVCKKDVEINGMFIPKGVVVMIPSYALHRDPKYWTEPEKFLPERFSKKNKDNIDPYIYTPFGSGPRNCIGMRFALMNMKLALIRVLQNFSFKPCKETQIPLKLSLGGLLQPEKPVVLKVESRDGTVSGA
Cytochrome P450 2C9, sequence (P11712 whole entry): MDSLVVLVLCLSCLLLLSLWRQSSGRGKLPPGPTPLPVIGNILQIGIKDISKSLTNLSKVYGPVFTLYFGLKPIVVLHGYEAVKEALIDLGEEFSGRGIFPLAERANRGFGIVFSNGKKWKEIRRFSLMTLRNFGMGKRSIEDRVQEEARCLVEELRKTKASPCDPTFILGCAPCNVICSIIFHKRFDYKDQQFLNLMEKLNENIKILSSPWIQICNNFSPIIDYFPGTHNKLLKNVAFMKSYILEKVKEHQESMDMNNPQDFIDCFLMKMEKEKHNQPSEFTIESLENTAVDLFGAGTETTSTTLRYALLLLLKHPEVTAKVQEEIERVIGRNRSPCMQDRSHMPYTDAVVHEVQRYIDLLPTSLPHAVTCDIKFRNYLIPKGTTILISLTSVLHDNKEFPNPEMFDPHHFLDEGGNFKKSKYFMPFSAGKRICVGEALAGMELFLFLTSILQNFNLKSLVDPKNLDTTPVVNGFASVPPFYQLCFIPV

**Q.** Which results are given for `Cc1cc(N2CC[C@H](N3CCC[C@@H]3C)C2)ccc1NC(=O)C1CCOCC1`?
**A.** logD [1]: 0.15; half-life [2]: 3.8 h; degraded at 48 h [3]: < 2%; inhibition (INH) [4]: Not Active; Stability [5]: Stable; Activity (Mus musculus [6]): Non-toxic; half-life [7]: 1.9 h; degraded at 48 h [8]: < 2%; CLH (Hepatocyte): 0.031 mL/h; concentration at 5 min [9]: 28 µM; Vd [10]: 3.5 L/kg; Activity (Salmonella typhimurium): Non-toxic; bioavailability [11]: 58%; Kp [12]: 0.35; Kp [13]: 0.33; Ki (Histamine H3 receptor [14]): 1 nM; inhibition [15]: 53%; Stability [16]: Stable; inhibition (INH) (Cytochrome P450 2C9): Active; Stability [17]: Stable; clearance (Plasma [18]): 30 mL/min/kg; Activity [19]: Non-toxic; Activity [20]: Not Active; logP [21]: 1.31; half-life [22]: 3.6 h; Activity (Mus musculus [23]): Non-toxic; AUC(0-inf) [24]: 2100 ng·h/mL; Stability (Plasma [25]): Stable; Stability [26]: Stable; solubility [27]: > 2500 µg/mL; half-life [28]: 3.6 h; AUC(0-inf) [29]: 1100 ng·h/mL; degraded at 48 h [30]: < 2%; Activity (Rattus norvegicus): Active; inhibition at 0.5 µM (CYP3A4): 49%; AUC(0-inf) [31]: 700 ng·h/mL; Stability [32]: Stable; Activity (Mus musculus [33]): Non-toxic; Activity [34]: Not Active; AUC [35]: 1200 ng·h/mL; EC50 (Histamine H3 receptor [36]): 0.9 nM
